Measured values published in ChEMBL document CHEMBL4321805, “A Conformational Restriction Strategy for the Identification of a Highly Selective Pyrimido-pyrrolo-oxazine mTOR Inhibitor” (J Med Chem, 2019).

What was measured:
[1] = target: T1, CYP1A1 (Homo sapiens, UniProt P04798); assay: Substrate activity at recombinant human CYP1A1 expressed in baculovirus infected insect cells assessed as parent compound remaining at 1 uM incubated for 60 mins in presence of NADP+-regenerating system by LC-MS analysis; type: ADME; conditions: read-out: Stability
T1 sequence (P04798 whole entry): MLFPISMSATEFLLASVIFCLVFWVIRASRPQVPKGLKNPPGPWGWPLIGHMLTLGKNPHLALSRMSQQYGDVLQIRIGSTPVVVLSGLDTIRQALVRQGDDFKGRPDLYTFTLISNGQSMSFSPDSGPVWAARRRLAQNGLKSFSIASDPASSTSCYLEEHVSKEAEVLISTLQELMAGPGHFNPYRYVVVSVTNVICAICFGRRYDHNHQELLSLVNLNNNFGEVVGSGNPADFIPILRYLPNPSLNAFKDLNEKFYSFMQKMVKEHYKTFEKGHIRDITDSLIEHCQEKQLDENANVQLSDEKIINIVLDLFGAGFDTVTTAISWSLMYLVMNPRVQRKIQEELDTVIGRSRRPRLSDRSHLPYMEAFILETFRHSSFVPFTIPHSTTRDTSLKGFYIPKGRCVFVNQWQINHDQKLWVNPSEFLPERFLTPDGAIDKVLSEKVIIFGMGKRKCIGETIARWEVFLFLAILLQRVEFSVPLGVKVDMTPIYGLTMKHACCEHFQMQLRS
Outline: (§1)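 Baculovirus/insect-cell Supersomes, each expressing a single human CYP, at 25 pmol/mL. Compound at 1 μM (0.25% DMSO), 37 °C, 60 min. Reactions run with a NADP+-regenerating cofactor mix or, as negative control, without cofactors and glucose-6-phosphate dehydrogenase. Stopped with ACN containing internal standard. Duplicates; % remaining from absolute amounts.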

[2] = target: T2, CYP1A2 (Homo sapiens, UniProt P05177); assay: Substrate activity at recombinant human CYP1A2 expressed in baculovirus infected insect cells assessed as parent compound remaining at 1 uM incubated for 60 mins in presence of NADP+-regenerating system by LC-MS analysis; type: ADME; conditions: read-out: Stability; outline: as §1
T2 sequence (P05177 whole entry): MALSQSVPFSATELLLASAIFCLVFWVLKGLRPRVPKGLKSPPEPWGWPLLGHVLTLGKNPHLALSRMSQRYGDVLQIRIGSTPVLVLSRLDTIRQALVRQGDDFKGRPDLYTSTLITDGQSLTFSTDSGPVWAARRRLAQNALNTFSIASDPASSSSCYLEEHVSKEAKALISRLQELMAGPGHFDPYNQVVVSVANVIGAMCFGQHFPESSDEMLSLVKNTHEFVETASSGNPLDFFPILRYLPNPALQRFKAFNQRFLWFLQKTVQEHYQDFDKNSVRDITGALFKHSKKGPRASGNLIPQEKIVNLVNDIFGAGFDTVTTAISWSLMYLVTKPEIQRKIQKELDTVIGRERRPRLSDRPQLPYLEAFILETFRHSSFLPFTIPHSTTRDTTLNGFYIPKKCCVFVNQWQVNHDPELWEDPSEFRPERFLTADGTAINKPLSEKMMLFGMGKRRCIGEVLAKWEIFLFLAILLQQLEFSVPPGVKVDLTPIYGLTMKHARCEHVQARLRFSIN

[3] = target: mTORC2 (Homo sapiens, UniProt P42345); assay: Inhibition of mTORC2 in human A2058 cells assessed as reduction in PKB phosphorylation at S473 residues incubated for 1 hr by Western blot analysis; type: cell-based
Outline: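 In-cell Western assay. A2058 cells (2 × 10^4/well) grown 24 h at 37 °C, 5% CO2, then exposed 1 h to inhibitor or DMSO. Cells fixed in 4% PFA, blocked, and stained for the phospho-protein with α-tubulin as internal standard; infrared fluorescence read-out. Signals normalized to tubulin and to DMSO controls to derive IC50.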

[4] = target: T3, Phosphatidylinositol 4,5-bisphosphate 3-kinase catalytic subunit delta isoform (Homo sapiens, UniProt O00329); assay: Binding affinity to human wild-type partial length PI3Kdelta (R108 to Q1044 residues) expressed in mammalian expression system by kinome scan assay
T3 sequence (O00329 whole entry): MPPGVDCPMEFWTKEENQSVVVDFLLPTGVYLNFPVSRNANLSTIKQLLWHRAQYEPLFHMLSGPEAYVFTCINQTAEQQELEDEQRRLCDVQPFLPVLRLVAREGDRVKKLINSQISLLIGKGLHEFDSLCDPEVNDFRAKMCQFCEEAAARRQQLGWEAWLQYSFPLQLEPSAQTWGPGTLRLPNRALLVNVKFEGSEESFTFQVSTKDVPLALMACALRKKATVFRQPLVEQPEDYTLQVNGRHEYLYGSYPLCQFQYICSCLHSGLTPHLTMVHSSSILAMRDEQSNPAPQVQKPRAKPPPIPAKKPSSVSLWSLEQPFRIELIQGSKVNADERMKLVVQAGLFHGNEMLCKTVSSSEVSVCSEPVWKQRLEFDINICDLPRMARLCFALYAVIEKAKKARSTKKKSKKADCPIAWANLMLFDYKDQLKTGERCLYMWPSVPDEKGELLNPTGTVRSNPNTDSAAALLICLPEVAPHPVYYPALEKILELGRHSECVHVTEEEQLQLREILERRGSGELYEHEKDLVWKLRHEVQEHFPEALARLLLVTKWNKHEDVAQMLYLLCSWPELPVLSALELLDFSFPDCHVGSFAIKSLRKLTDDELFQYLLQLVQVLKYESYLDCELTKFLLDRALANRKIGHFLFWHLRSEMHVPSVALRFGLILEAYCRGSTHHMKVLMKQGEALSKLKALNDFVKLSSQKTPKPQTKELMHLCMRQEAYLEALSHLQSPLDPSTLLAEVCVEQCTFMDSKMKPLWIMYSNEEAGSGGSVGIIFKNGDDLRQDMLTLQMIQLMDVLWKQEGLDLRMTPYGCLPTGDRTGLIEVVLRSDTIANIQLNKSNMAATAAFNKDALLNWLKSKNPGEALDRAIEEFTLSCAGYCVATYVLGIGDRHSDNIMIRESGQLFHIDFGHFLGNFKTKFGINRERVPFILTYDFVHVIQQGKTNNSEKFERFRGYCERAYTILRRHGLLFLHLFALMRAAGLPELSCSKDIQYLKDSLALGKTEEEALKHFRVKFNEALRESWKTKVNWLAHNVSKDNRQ
Outline: (§2)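 DNA-tagged kinases competed against immobilized ligand with an 11-point 3-fold serial dilution starting from 30 μM. Kinase bound measured by qPCR of the DNA tags. Kd from standard dose–response curves with the Hill equation (Hill slope −1); mean of duplicate experiments.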

[5] = target: Phosphatidylinositol 4,5-bisphosphate 3-kinase catalytic subunit gamma isoform (Homo sapiens, UniProt P48736); assay: Binding affinity to human wild-type partial length PI3Kgamma (S144 to A1102 residues) expressed in mammalian expression system by kinome scan assay; outline: as §2
[6] = target: PI3-kinase p110-alpha/p85-alpha (Homo sapiens, UniProt P42336); assay: Inhibition of alexa fluor 647-labeled kinase tracer 314 binding to recombinant human full-length N-terminal His6-tagged p110alpha/p85alpha expressed in baculovirus expression system by TR-FRET assay
Sequence of PI3-kinase p110-alpha/p85-alpha (P27986 whole entry): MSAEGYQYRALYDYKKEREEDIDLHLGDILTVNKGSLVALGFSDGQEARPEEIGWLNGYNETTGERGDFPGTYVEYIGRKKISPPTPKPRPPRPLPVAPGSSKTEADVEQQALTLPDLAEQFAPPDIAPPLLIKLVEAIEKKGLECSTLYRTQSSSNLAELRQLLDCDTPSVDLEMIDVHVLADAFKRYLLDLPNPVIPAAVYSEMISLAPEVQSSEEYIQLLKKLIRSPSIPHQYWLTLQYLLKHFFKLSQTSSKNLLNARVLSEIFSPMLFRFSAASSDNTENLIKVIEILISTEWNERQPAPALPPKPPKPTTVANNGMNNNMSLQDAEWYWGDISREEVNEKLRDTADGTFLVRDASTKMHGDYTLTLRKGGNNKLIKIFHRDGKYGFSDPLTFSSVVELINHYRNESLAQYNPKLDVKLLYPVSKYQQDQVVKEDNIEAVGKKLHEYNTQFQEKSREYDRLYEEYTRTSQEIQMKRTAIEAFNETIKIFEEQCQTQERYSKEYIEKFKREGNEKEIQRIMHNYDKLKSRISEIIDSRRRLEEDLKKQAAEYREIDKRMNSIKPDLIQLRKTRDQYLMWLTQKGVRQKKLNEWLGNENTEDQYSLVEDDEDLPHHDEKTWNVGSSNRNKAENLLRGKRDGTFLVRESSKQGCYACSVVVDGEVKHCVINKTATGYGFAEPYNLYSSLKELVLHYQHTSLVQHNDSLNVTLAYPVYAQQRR
Sequence of PI3-kinase p110-alpha/p85-alpha (P42336 whole entry): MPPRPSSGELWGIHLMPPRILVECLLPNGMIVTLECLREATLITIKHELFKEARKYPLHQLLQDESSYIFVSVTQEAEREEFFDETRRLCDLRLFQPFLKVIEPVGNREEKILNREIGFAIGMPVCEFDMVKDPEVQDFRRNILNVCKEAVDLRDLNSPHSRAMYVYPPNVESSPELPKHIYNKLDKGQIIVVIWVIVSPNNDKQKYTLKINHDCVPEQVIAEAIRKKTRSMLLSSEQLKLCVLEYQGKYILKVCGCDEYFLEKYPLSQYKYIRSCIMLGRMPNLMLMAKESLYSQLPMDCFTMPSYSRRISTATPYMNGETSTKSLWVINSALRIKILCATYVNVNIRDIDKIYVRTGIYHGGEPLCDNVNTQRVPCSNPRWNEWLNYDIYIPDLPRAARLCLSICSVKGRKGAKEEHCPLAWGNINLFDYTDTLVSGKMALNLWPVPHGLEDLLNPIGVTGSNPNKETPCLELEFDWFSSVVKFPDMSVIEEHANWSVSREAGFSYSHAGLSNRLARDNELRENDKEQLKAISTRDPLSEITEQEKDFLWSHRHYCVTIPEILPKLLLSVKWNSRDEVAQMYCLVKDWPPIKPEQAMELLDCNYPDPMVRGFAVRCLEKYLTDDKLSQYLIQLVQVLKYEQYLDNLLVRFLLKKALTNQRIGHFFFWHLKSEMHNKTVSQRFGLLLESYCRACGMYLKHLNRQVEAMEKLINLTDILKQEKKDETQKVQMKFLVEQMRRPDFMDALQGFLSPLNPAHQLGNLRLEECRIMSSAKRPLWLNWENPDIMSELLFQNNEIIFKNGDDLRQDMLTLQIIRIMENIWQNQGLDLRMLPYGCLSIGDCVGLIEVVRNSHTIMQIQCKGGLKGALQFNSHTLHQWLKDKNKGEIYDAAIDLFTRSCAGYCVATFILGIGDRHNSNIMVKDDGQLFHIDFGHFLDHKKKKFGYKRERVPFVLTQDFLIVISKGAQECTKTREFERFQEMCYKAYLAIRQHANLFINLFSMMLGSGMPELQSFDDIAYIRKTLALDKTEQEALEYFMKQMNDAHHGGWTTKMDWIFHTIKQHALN

Sequence of Phosphatidylinositol 4,5-bisphosphate 3-kinase catalytic subunit gamma isoform (P48736 whole entry, the tested form may be a part, canonical isoform): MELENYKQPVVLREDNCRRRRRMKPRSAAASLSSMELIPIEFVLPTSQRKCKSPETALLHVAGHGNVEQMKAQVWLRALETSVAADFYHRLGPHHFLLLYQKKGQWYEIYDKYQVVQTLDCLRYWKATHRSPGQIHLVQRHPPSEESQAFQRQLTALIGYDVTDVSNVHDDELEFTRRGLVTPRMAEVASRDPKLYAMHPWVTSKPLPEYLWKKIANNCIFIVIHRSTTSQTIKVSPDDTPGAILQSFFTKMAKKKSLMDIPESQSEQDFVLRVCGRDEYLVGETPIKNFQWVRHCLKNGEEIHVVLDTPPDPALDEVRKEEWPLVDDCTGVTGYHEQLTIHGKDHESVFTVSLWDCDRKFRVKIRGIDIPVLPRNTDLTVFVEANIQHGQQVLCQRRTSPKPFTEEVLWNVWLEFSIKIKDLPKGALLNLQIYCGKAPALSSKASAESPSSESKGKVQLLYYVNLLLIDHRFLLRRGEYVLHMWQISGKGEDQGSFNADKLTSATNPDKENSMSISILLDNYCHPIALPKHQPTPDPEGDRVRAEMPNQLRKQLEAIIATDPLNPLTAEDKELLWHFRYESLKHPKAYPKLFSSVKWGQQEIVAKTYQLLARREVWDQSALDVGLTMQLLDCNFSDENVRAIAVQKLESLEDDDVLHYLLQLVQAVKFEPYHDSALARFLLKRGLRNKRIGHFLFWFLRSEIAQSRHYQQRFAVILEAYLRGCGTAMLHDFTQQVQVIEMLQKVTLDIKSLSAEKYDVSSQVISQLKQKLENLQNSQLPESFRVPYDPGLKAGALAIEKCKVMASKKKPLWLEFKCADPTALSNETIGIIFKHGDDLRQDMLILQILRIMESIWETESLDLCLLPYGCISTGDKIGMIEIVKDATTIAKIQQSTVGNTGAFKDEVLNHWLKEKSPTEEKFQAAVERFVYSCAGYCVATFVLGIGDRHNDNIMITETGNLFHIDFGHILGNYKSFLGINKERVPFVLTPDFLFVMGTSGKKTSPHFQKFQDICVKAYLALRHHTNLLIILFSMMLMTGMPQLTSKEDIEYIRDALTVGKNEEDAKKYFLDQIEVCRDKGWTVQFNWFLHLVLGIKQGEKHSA

SMILES | remaining at 1 h, 1 µM [1] [%] | remaining at 1 h, 1 µM [2] [%] | IC50 [3] [nM] | Kd [4] [µM] | Kd [5] [µM] | Ki [6] [nM]
C[C@@H]1COCCN1c1nc(-c2cnc(N)nc2)nc2c1C[C@@H]1COCCN21 | 51 | 73 | 77 | 1.9 | 1.8 | 536
C[C@@H]1COCCN1c1nc(-c2ccc(N)nc2)nc2c1C[C@@H]1COCCN21 |  |  | 133 | 6.2 | 8.7 | 2150
C[C@@H]1COCCN1c1nc(-c2cnc(N)cn2)nc2c1C[C@@H]1COCCN21 | 77 | 92 | 94 | 12 | 11 | 1690
